Laboratory results from ChEMBL document CHEMBL1138555, “N-acylated and N,N'-diacylated imidazolidine-2-thione derivatives and N,N'-diacylated tetrahydropyrimidine-2(1H)-thione analogues: synthesis and antiproliferative activity” (Eur J Med Chem, 2009).

Tests used:
[1] = tested on: SK-MEL-28; test: Growth inhibition of human SK-MEL-28 cells after 48 hrs by sulforhodamine B assay; type: functional; details: SK-MEL-28, 48 h
In short: (§1)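 NCI screen panel. Five 10-fold concentrations from 10^-4 to 10^-8 M. Exposure for the last 48 h of a 72 h incubation. Growth estimated by sulforhodamine B protein assay. GI50 is the concentration giving 50% growth inhibition. Where that level was not reached or was exceeded, the value is given as above or below the highest or lowest concentration tested.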

[2] = tested on: NCI-H460; test: Growth inhibition of human NCI-H460 cells after 48 hrs by sulforhodamine B assay; type: functional; details: NCI-H460, 48 h; in short: as §1
[3] = tested on: HT-29; test: Growth inhibition of human HT-29 cells after 48 hrs by sulforhodamine B assay; type: functional; details: HT-29, 48 h; in short: as §1
[4] = tested on: MDA-MB-435; test: Growth inhibition of human MDA-MB-435 cells after 48 hrs by sulforhodamine B assay; type: functional; details: MDA-MB-435, 48 h; in short: as §1
[5] = tested on: NCI-H23; test: Growth inhibition of human NCI-H23 cells after 48 hrs by sulforhodamine B assay; type: functional; details: NCI-H23, 48 h; in short: as §1
[6] = tested on: MOLT-4; test: Growth inhibition of human MOLT4 cells after 48 hrs by sulforhodamine B assay; type: functional; details: MOLT-4, 48 h; in short: as §1
[7] = tested on: HOP-92; test: Growth inhibition of human HOP92 cells after 48 hrs by sulforhodamine B assay; type: functional; details: HOP-92, 48 h; in short: as §1
[8] = tested on: SK-MEL-2; test: Growth inhibition of human SK-MEL-2 cells after 48 hrs by sulforhodamine B assay; type: functional; details: SK-MEL-2, 48 h; in short: as §1
[9] = tested on: SR; test: Growth inhibition of human SR cells after 48 hrs by sulforhodamine B assay; type: functional
In short: (§2)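 NCI in vitro panel screen. Compounds tested at five 10-fold dilutions, 10^-4 to 10^-8 M. Cells in 96-well plates were exposed for the last 48 h of a 72 h incubation. Viability/growth was read by sulforhodamine B protein assay. GI50 is the concentration giving 50% growth inhibition. Values beyond the tested range are reported as greater or less than the maximum or minimum concentration.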

[10] = tested on: UACC-62; test: Growth inhibition of human UACC62 cells after 48 hrs by sulforhodamine B assay; type: functional; details: UACC-62, 48 h; in short: as §2
[11] = tested on: OVCAR-3; test: Growth inhibition of human OVCAR-3 cells after 48 hrs by sulforhodamine B assay; type: functional; details: OVCAR-3, 48 h; in short: as §1
[12] = tested on: SNB-75; test: Growth inhibition of human SNB75 cells after 48 hrs by sulforhodamine B assay; type: functional; details: SNB-75, 48 h; in short: as §2
[13] = tested on: MCF7; test: Growth inhibition of human MCF7 cells after 48 hrs by sulforhodamine B assay; type: functional; details: MCF7, 48 h; in short: as §1
[14] = tested on: DU-145; test: Growth inhibition of human DU145 cells after 48 hrs by sulforhodamine B assay; type: functional; details: DU-145, 48 h; in short: as §1
[15] = tested on: U-251; test: Growth inhibition of human U251 cells after 48 hrs by sulforhodamine B assay; type: functional; details: U-251, 48 h; in short: as §2
[16] = tested on: T47D; test: Growth inhibition of human T47D cells after 48 hrs by sulforhodamine B assay; type: functional; in short: as §2
[17] = tested on: SW-620; test: Growth inhibition of human SW620 cells after 48 hrs by sulforhodamine B assay; type: functional; details: SW-620, 48 h; in short: as §2
[18] = tested on: NCI-H322M; test: Growth inhibition of human NCI-H322M cells after 48 hrs by sulforhodamine B assay; type: functional; in short: as §1
[19] = tested on: SN12C; test: Growth inhibition of human SN12C cells after 48 hrs by sulforhodamine B assay; type: functional; in short: as §2
[20] = tested on: SNB-19; test: Growth inhibition of human SNB19 cells after 48 hrs by sulforhodamine B assay; type: functional; details: SNB-19, 48 h; in short: as §2
[21] = tested on: PC-3; test: Growth inhibition of human PC3 cells after 48 hrs by sulforhodamine B assay; type: functional; details: PC-3, 48 h; in short: as §1
[22] = tested on: MDA-MB-231; test: Growth inhibition of human MDA-MB-231 cells after 48 hrs by sulforhodamine B assay; type: functional; details: MDA-MB-231, 48 h; in short: as §1
[23] = tested on: CAKI-1; test: Growth inhibition of human Caki1 cells after 48 hrs by sulforhodamine B assay; type: functional; details: CAKI-1, 48 h; in short: as §1
[24] = tested on: A549; test: Growth inhibition of human A549 cells after 48 hrs by sulforhodamine B assay; type: functional; details: A549, 48 h; in short: as §1
[25] = tested on: LOX IMVI; test: Growth inhibition of human LOXIMVI cells after 48 hrs by sulforhodamine B assay; type: functional; in short: as §1
[26] = tested on: K562; test: Growth inhibition of human K562 cells after 48 hrs by sulforhodamine B assay; type: functional; details: K562, 48 h; in short: as §1
[27] = tested on: SK-MEL-5; test: Growth inhibition of human SK-MEL-5 cells after 48 hrs by sulforhodamine B assay; type: functional; details: SK-MEL-5, 48 h; in short: as §1
[28] = tested on: EKVX; test: Growth inhibition of human EKVX cells after 48 hrs by sulforhodamine B assay; type: functional; in short: as §1
[29] = tested on: HL-60(TB); test: Growth inhibition of human HL-60(TB) cells after 48 hrs by sulforhodamine B assay; type: functional; details: HL-60, 48 h
In short: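 NCI 60-cell-line screen protocol: cells exposed to compound at five 10-fold dilutions from 10^-4 to 10^-8 M for the last 48 h of a 72 h incubation. Sulforhodamine B protein assay estimated viability/growth. GI50 (50% growth inhibition) derived; where not reached or exceeded, reported as greater or less than the highest or lowest concentration tested.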

[30] = tested on: SF-268; test: Growth inhibition of human SF268 cells after 48 hrs by sulforhodamine B assay; type: functional; details: SF-268, 48 h; in short: as §1
[31] = tested on: OVCAR-8; test: Growth inhibition of human OVCAR8 cells after 48 hrs by sulforhodamine B assay; type: functional; details: OVCAR-8, 48 h; in short: as §1
[32] = Growth inhibition of human […] cells after 48 hrs by sulforhodamine B assay; type: functional; in short: as §1
[33] = tested on: TK-10; test: Growth inhibition of human TK10 cells after 48 hrs by sulforhodamine B assay; type: functional; details: TK-10, 48 h; in short: as §2
[34] = tested on: SF-295; test: Growth inhibition of human SF295 cells after 48 hrs by sulforhodamine B assay; type: functional; details: SF-295, 48 h; in short: as §1
[35] = tested on: BT-549; test: Growth inhibition of human BT549 cells after 48 hrs by sulforhodamine B assay; type: functional; details: BT-549, 48 h; in short: as §1
[36] = tested on: SF-539; test: Growth inhibition of human SF539 cells after 48 hrs by sulforhodamine B assay; type: functional; details: SF-539, 48 h; in short: as §1
[37] = tested on: OVCAR-4; test: Growth inhibition of human OVCAR4 cells after 48 hrs by sulforhodamine B assay; type: functional; details: OVCAR-4, 48 h; in short: as §1
[38] = tested on: SK-OV-3; test: Growth inhibition of human SKOV3 cells after 48 hrs by sulforhodamine B assay; type: functional; details: SK-OV-3, 48 h; in short: as §1
[39] = tested on: KM12; test: Growth inhibition of human KM12 cells after 48 hrs by sulforhodamine B assay; type: functional; details: KM12, 48 h; in short: as §1
[40] = tested on: COLO 205; test: Growth inhibition of human COLO205 cells after 48 hrs by sulforhodamine B assay; type: functional; details: COLO 205, 48 h; in short: as §1
[41] = tested on: MT4; test: Antiproliferative activity against human MT4 cells assessed as reduction of growth by MTT assay; type: functional, cell-based
In short: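 MT-4 lymphoblastoid T cells (ATCC) in RPMI 1640 with 10% FCS, penicillin/streptomycin, checked for mycoplasma. 1 × 10⁴ mock-infected cells per well with serial dilutions from a 100 mM DMSO stock. Incubated 4 days at 37 °C, viable cells counted by MTT. IC50 versus untreated controls by linear regression. Mean of three separate experiments.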

[42] = tested on: HCT-15; test: Growth inhibition of human HCT15 cells after 48 hrs by sulforhodamine B assay; type: functional; details: HCT-15, 48 h; in short: as §1
[43] = tested on: Malme-3M; test: Growth inhibition of human MALME-3M cells after 48 hrs by sulforhodamine B assay; type: functional; in short: as §1
[44] = tested on: CCRF-CEM; test: Growth inhibition of human CCRF-CEM cells after 48 hrs by sulforhodamine B assay; type: functional; in short: as §1
[45] = tested on: UO-31; test: Growth inhibition of human UO31 cells after 48 hrs by sulforhodamine B assay; type: functional; details: UO-31, 48 h; in short: as §2
[46] = tested on: RXF 393; test: Growth inhibition of human RXF393 cells after 48 hrs by sulforhodamine B assay; type: functional; details: RXF 393, 48 h; in short: as §1
[47] = tested on: IGROV-1; test: Growth inhibition of human IGROV1 cells after 48 hrs by sulforhodamine B assay; type: functional; details: IGROV-1, 48 h; in short: as §1
[48] = tested on: ACHN; test: Growth inhibition of human ACHN cells after 48 hrs by sulforhodamine B assay; type: functional; in short: as §1

## N#CC(C#N)=CN1CCN(C(=O)c2ccco2)C1=S
[1]
  GI50: 12.5 µM
[2]
  GI50: 3.3 µM
[3]
  GI50: 27.7 µM
[4]
  GI50: 5.3 µM
[5]
  GI50: 5.8 µM
[6]
  GI50: 5.2 µM
[7]
  GI50: 22.4 µM
[8]
  GI50: 4.3 µM
[9]
  GI50: 2 µM
[10]
  GI50: 8.8 µM
[11]
  GI50: 11.2 µM
[12]
  GI50: 40.6 µM
[13]
  GI50: 3.5 µM
[14]
  GI50: 5.5 µM
[15]
  GI50: 6.6 µM
[16]
  GI50: 21.2 µM
[17]
  GI50: 5.6 µM
[18]
  GI50: 15.5 µM
[19]
  GI50: 3.1 µM
[20]
  GI50: 38.7 µM
[21]
  GI50: 17.2 µM
[22]
  GI50: 2.9 µM
[23]
  GI50: 4.8 µM
[24]
  GI50: 13.5 µM
[25]
  GI50: 3.3 µM
[26]
  GI50: 6.6 µM
[27]
  GI50: 2.9 µM
[28]
  GI50: 11.9 µM
[29]
  GI50: 19.8 µM
[30]
  GI50: 31.4 µM
[31]
  GI50: 14.6 µM
[32]
  GI50: 4.5 µM
[33]
  GI50: 4.6 µM
[34]
  GI50: 31.3 µM
[35]
  GI50: 6.9 µM
[36]
  GI50: 2.5 µM
[37]
  GI50: 20.1 µM
[38]
  GI50: 33.1 µM
[39]
  GI50: 4.1 µM
[40]
  GI50: 16.5 µM
[41]
  IC50: 4.4 µM
[42]
  GI50: 5.2 µM
[43]
  GI50: 47.8 µM
[44]
  GI50: 79.7 µM
[45]
  GI50: 10.5 µM
[46]
  GI50: 2.6 µM
[47]
  GI50: 6.6 µM
[48]
  GI50: 9.4 µM
